According to ChEMBL document CHEMBL1275417, “Biological activities of novel gyrase inhibitors of the aminocoumarin class” (Antimicrob Agents Chemother, 2008):
Converted amounts (≈) assume the structure as drawn. The source made the active and inactive calls. The rule behind the calls is not given here.

What was measured:
[1] = molecular target: DNA gyrase (Escherichia coli); assay: Inhibition of Escherichia coli JM109 DNA gyrase assessed as DNA triple helix formation by supercoiling assay
[2] = molecular target: T1, Cell division inhibitor SulA (Escherichia coli K-12) (UniProt P0AFZ5); assay: Inhibition of Escherichia coli K-12 DNA sulA expressed in Escherichia coli DC2 assessed as compound concentration required for => 4-fold induction of luxCDABE operon by reported gene assay
T1 sequence (whole entry): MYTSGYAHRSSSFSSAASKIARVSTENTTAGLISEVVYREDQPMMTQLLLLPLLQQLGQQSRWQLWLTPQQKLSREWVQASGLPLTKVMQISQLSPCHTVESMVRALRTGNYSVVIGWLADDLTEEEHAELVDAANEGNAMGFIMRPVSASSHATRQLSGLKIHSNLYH
Summary of the method: (§1)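 E. coli DC2 carrying a gyrA or sulA promoter–luxCDABE (Photorhabdus) fusion plasmid. Grown overnight at 37°C in LB with 2 μg/ml tetracycline, then diluted 1:100 in LB without tetracycline and precultured 1.5 h at 37°C. Compounds were added from DMSO stocks to 1% final DMSO and incubated 5 h at 37°C. Bioluminescence was divided by A595, and induction factor is the treated/untreated ratio. The value is the lowest test concentration giving ≥4-fold induction.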

DNA gyrase subunit B = DNA gyrase subunit B (Escherichia coli, UniProt P0AES6); assay: Inhibition of Escherichia coli JM109 DNA gyrase subunit B assessed as ATP hydrolysis by ATPase assay
[3] = molecular target: DNA gyrase subunit A (Escherichia coli K-12) (UniProt P0AES4); assay: Inhibition of Escherichia coli K-12 DNA gyrase A expressed in Escherichia coli DC2 assessed as compound concentration required for => 4-fold induction of luxCDABE operon by reported gene assay
Summary of the method: as §1

Enterococcus faecium = assay: Antibacterial activity against Enterococcus faecium ATCC 19434 by broth microdilution method; assay type: functional
Staphylococcus aureus [4] = assay: Antibacterial activity against Staphylococcus aureus ATCC 43300 by broth microdilution method; assay type: functional
Escherichia coli [5] = assay: Antibacterial activity against Escherichia coli UB1005 by broth microdilution method; assay type: functional
Escherichia coli [6] = assay: Antibacterial activity against Escherichia coli DC2 by broth microdilution method; assay type: functional
Enterococcus faecalis = assay: Antibacterial activity against Enterococcus faecalis ATCC 29212 by broth microdilution method; assay type: functional
Streptococcus pneumoniae [7] = assay: Antibacterial activity against Streptococcus pneumoniae ATCC 49619 by broth microdilution method; assay type: functional
Streptococcus pneumoniae [8] = assay: Antibacterial activity against Streptococcus pneumoniae SL336-T by broth microdilution method; assay type: functional
Klebsiella pneumoniae = assay: Antibacterial activity against Klebsiella pneumoniae ATCC 27736 by broth microdilution method; assay type: functional
Staphylococcus aureus [9] = assay: Antibacterial activity against Staphylococcus aureus 80CR5 by broth microdilution method; assay type: functional
Escherichia coli [10] = assay: Antibacterial activity against Escherichia coli ATCC 25922 by broth microdilution method; assay type: functional
Staphylococcus aureus [11] = assay: Antibacterial activity against Staphylococcus aureus ATCC 29213 by broth microdilution method; assay type: functional
Streptococcus pneumoniae [12] = assay: Antibacterial activity against Streptococcus pneumoniae TUPELO by broth microdilution method; assay type: functional
Pseudomonas aeruginosa [13] = assay: Antibacterial activity against Pseudomonas aeruginosa ATCC 27853 by broth microdilution method; assay type: functional
Pseudomonas aeruginosa [14] = assay: Antibacterial activity against Pseudomonas aeruginosa K799/WT by broth microdilution method; assay type: functional
Pseudomonas aeruginosa [15] = assay: Antibacterial activity against Pseudomonas aeruginosa K799/61 by broth microdilution method; assay type: functional

SMILES | IC50 [1] | Activity [2] | IC50 (DNA gyrase subunit B) | Activity [3] | also measured
CO[C@@H]1[C@@H](OC(=O)c2ccc(C)[nH]2)[C@@H](O)[C@H](Oc2ccc3c(O)c(NC(=O)/C=C/c4ccc(O)c(Cl)c4)c(=O)oc3c2)OC1(C)C | 0.28 µM | 50 µM | 0.276 µM | 50 µM | 
COc1cc(C(=O)Nc2c(O)c3ccc(O[C@@H]4OC(C)(C)[C@H](OC)[C@@H](OC(=O)c5ccc(C)[nH]5)[C@H]4O)c(C)c3oc2=O)ccc1O | 0.025 µM | 12.5 µM | 0.086 µM | 12.5 µM | MIC (Enterococcus faecium): > 32 µg/mL; MIC (Staphylococcus aureus [4]): 0.25 µg/mL (≈ 0.391 µM); MIC (Escherichia coli [5]): > 32 µg/mL; MIC (Escherichia coli [6]): 16 µg/mL (≈ 25.1 µM); MIC (Enterococcus faecalis): 8 µg/mL (≈ 12.5 µM); MIC (Streptococcus pneumoniae [7]): 1 µg/mL (≈ 1.57 µM); MIC (Streptococcus pneumoniae [8]): 2 µg/mL (≈ 3.13 µM); MIC (Klebsiella pneumoniae): > 32 µg/mL; MIC (Staphylococcus aureus [9]): > 32 µg/mL; MIC (Escherichia coli [10]): > 32 µg/mL; MIC (Staphylococcus aureus [11]): ≤ 0.06 µg/mL; MIC (Streptococcus pneumoniae [12]): 4 µg/mL (≈ 6.26 µM); MIC (Pseudomonas aeruginosa [13]): > 32 µg/mL; MIC (Pseudomonas aeruginosa [14]): > 32 µg/mL; MIC (Pseudomonas aeruginosa [15]): 2 µg/mL (≈ 3.13 µM)
CO[C@@H]1[C@@H](OC(=O)c2ccc(C)[nH]2)[C@@H](O)[C@H](Oc2ccc3c(O)c(NC(=O)/C=C/c4ccccc4)c(=O)oc3c2C)OC1(C)C |  | 50 µM | 0.106 µM | inactive | 
CO[C@@H]1[C@@H](O)[C@@H](OC(=O)c2ccc(C)[nH]2)[C@H](Oc2ccc3c(O)c(NC(=O)c4ccc(SC)cc4)c(=O)oc3c2Cl)OC1(C)C |  | 12.5 µM | 0.28 µM | inactive | 
CO[C@@H]1[C@@H](O)[C@@H](OC(=O)c2ccc(C)[nH]2)[C@H](Oc2ccc3c(O)c(NC(=O)c4cc(C)c(O)c(C)c4)c(=O)oc3c2Cl)OC1(C)C | 0.32 µM | 100 µM | 0.376 µM | 100 µM | 
CO[C@@H]1[C@@H](O)[C@@H](OC(=O)c2ccc(C)[nH]2)[C@H](Oc2ccc3c(O)c(NC(=O)c4ccccc4)c(=O)oc3c2Cl)OC1(C)C | 0.11 µM | 50 µM | 0.297 µM | > 100 µM | 
COc1cc(C(=O)Nc2c(O)c3ccc(O[C@@H]4OC(C)(C)[C@H](OC)[C@@H](O)[C@H]4O)c(C)c3oc2=O)ccc1O |  | inactive | > 10 µM | inactive | 
CO[C@@H]1[C@@H](OC(=O)c2ccc(C)[nH]2)[C@@H](O)[C@H](Oc2ccc3c(O)c(NC(=O)c4ccccc4)c(=O)oc3c2)OC1(C)C | 0.05 µM | 50 µM | 0.219 µM | 50 µM | 
CO[C@@H]1[C@@H](OC(N)=O)[C@@H](O)[C@H](Oc2ccc3c(O)c(NC(=O)c4ccc(O)c(CC=C(C)C)c4)c(=O)oc3c2C)OC1(C)C [NOVOBIOCIN] |  | 6.3 µM |  | 3.1 µM | MIC (Enterococcus faecium): > 32 µg/mL; MIC (Staphylococcus aureus [4]): 0.25 µg/mL (≈ 0.408 µM); MIC (Escherichia coli [5]): > 32 µg/mL; MIC (Escherichia coli [6]): 4 µg/mL (≈ 6.53 µM); MIC (Enterococcus faecalis): > 32 µg/mL; MIC (Streptococcus pneumoniae [7]): 1 µg/mL (≈ 1.63 µM); MIC (Streptococcus pneumoniae [8]): 2 µg/mL (≈ 3.26 µM); MIC (Klebsiella pneumoniae): > 32 µg/mL; MIC (Staphylococcus aureus [9]): > 32 µg/mL; MIC (Escherichia coli [10]): > 32 µg/mL; MIC (Staphylococcus aureus [11]): 0.25 µg/mL (≈ 0.408 µM); MIC (Streptococcus pneumoniae [12]): 2 µg/mL (≈ 3.26 µM); MIC (Pseudomonas aeruginosa [13]): > 32 µg/mL; MIC (Pseudomonas aeruginosa [14]): > 32 µg/mL; MIC (Pseudomonas aeruginosa [15]): 1 µg/mL (≈ 1.63 µM)
CO[C@@H]1[C@@H](OC(=O)c2ccc(C)[nH]2)[C@@H](O)[C@H](Oc2ccc3c(O)c(NC(=O)c4ccc(O)c(CC=C(C)C)c4)c(=O)oc3c2Cl)OC1(C)C [CHLOROBIOCIN] |  | < 1 µM |  | 1.6 µM | MIC (Enterococcus faecium): > 32 µg/mL; MIC (Staphylococcus aureus [4]): ≤ 0.06 µg/mL; MIC (Escherichia coli [5]): > 32 µg/mL; MIC (Escherichia coli [6]): 2 µg/mL (≈ 2.87 µM); MIC (Enterococcus faecalis): 4 µg/mL (≈ 5.74 µM); MIC (Streptococcus pneumoniae [7]): 0.25 µg/mL (≈ 0.359 µM); MIC (Streptococcus pneumoniae [8]): 1 µg/mL (≈ 1.43 µM); MIC (Klebsiella pneumoniae): 16 µg/mL (≈ 23 µM); MIC (Staphylococcus aureus [9]): 4 µg/mL (≈ 5.74 µM); MIC (Escherichia coli [10]): 32 µg/mL (≈ 45.9 µM); MIC (Staphylococcus aureus [11]): ≤ 0.06 µg/mL; MIC (Streptococcus pneumoniae [12]): 1 µg/mL (≈ 1.43 µM); MIC (Pseudomonas aeruginosa [13]): 8 µg/mL (≈ 11.5 µM); MIC (Pseudomonas aeruginosa [14]): 16 µg/mL (≈ 23 µM); MIC (Pseudomonas aeruginosa [15]): ≤ 0.06 µg/mL
CO[C@@H]1[C@@H](O)[C@@H](O)[C@H](Oc2ccc3c(O)c(NC(=O)c4ccccc4)c(=O)oc3c2C)OC1(C)C |  | inactive | > 10 µM | inactive | 
C=CCc1cc(C(=O)Nc2c(O)c3ccc(O[C@@H]4OC(C)(C)[C@H](OC)[C@@H](O)[C@H]4OC(=O)c4ccc(C)[nH]4)c(C)c3oc2=O)ccc1O | 0.46 µM | 100 µM | 2.79 µM | inactive | 
CO[C@@H]1[C@@H](O)[C@@H](O)[C@H](Oc2ccc3c(O)c(NC(=O)/C=C/c4ccccc4)c(=O)oc3c2C)OC1(C)C |  | inactive | > 10 µM | inactive | 
COc1cc(C(=O)Nc2c(O)c3ccc(O[C@@H]4OC(C)(C)[C@H](OC)[C@@H](O)[C@H]4OC(=O)c4ccc(C)[nH]4)c(Cl)c3oc2=O)ccc1O | 0.46 µM | 100 µM | 0.891 µM | inactive | 
CO[C@@H]1[C@@H](O)[C@@H](OC(=O)c2ccc(C)[nH]2)[C@H](Oc2ccc3c(O)c(NC(=O)c4ccc(N)c(C)c4)c(=O)oc3c2C)OC1(C)C | 0.19 µM | 100 µM | 0.784 µM | > 100 µM | 

More lines, main results first:

IC50 [1] | Activity [2] | IC50 (DNA gyrase subunit B) | Activity [3] | SMILES | also measured
< 0.005 µM | 3.1 µM | 0.072 µM | 3.1 µM | CO[C@@H]1[C@@H](OC(=O)c2ccc(C)[nH]2)[C@@H](O)[C@H](Oc2ccc3c(O)c(NC(=O)c4ccccc4)c(=O)oc3c2Cl)OC1(C)C | 
0.075 µM | 25 µM | 0.185 µM | 25 µM | COc1cc(C(=O)Nc2c(O)c3ccc(O[C@@H]4OC(C)(C)[C@H](OC)[C@@H](OC(=O)c5ccc(C)[nH]5)[C@H]4O)cc3oc2=O)ccc1O | 
0.12 µM | inactive | 0.229 µM | > 100 µM | CO[C@@H]1[C@@H](OC(=O)c2ccc(C)[nH]2)[C@@H](O)[C@H](Oc2ccc3c(O)c(NC(=O)c4cc(C)c(O)c(C)c4)c(=O)oc3c2)OC1(C)C | MIC (Enterococcus faecium): > 32 µg/mL; MIC (Staphylococcus aureus [4]): 4 µg/mL (≈ 6.42 µM); MIC (Escherichia coli [5]): > 32 µg/mL; MIC (Escherichia coli [6]): > 32 µg/mL; MIC (Enterococcus faecalis): 16 µg/mL (≈ 25.7 µM); MIC (Streptococcus pneumoniae [7]): 8 µg/mL (≈ 12.8 µM); MIC (Streptococcus pneumoniae [8]): 16 µg/mL (≈ 25.7 µM); MIC (Klebsiella pneumoniae): > 32 µg/mL; MIC (Staphylococcus aureus [9]): > 32 µg/mL; MIC (Escherichia coli [10]): > 32 µg/mL; MIC (Staphylococcus aureus [11]): 4 µg/mL (≈ 6.42 µM); MIC (Streptococcus pneumoniae [12]): 16 µg/mL (≈ 25.7 µM); MIC (Pseudomonas aeruginosa [13]): > 32 µg/mL; MIC (Pseudomonas aeruginosa [14]): > 32 µg/mL; MIC (Pseudomonas aeruginosa [15]): 8 µg/mL (≈ 12.8 µM)
 | 6.3 µM | 0.131 µM | 6.3 µM | CO[C@@H]1[C@@H](OC(=O)c2ccc(C)[nH]2)[C@@H](O)[C@H](Oc2ccc3c(O)c(NC(=O)c4ccccc4)c(=O)oc3c2C)OC1(C)C | 
 | inactive | > 10 µM | inactive | CO[C@@H]1[C@@H](O)[C@@H](O)[C@H](Oc2ccc3c(O)c(NC(=O)c4cc(C)c(O)c(C)c4)c(=O)oc3c2C)OC1(C)C | 
0.14 µM | 100 µM | 0.758 µM | 25 µM | CCCc1cc(C(=O)Nc2c(O)c3ccc(O[C@@H]4OC(C)(C)[C@H](OC)[C@@H](O)[C@H]4OC(=O)c4ccc(C)[nH]4)c(C)c3oc2=O)ccc1O | 
 | inactive | > 10 µM | 3.1 µM | CCCc1cc(C(=O)Nc2c(O)c3ccc(O[C@@H]4OC(C)(C)[C@H](OC)[C@@H](O)[C@H]4O)c(C)c3oc2=O)ccc1O | 
0.032 µM | 25 µM | 0.137 µM | 25 µM | CO[C@@H]1[C@@H](OC(=O)c2ccc(C)[nH]2)[C@@H](O)[C@H](Oc2ccc3c(O)c(NC(=O)/C=C/c4ccc(O)c(Cl)c4)c(=O)oc3c2Cl)OC1(C)C | 
1.2 µM | inactive | 0.598 µM | > 100 µM | CO[C@@H]1[C@@H](O)[C@@H](OC(=O)c2ccc(C)[nH]2)[C@H](Oc2ccc3c(O)c(NC(=O)/C=C/c4ccccc4)c(=O)oc3c2Cl)OC1(C)C | 
